The inhibition is the change of the read-out against control, counted positive when it falls. For orientation: IC50 means the concentration at which inhibition is half-maximal. Read a high IC50 as a need for much substance.

Experiment [1] deals with Receptor tyrosine-protein kinase erbB-2 (Homo sapiens) (UniProt P04626). The experiment can be described thus: Inhibition of N-terminal His-tagged human HER2 cytoplasmic domain (676 to 1255 residues) expressed in baculovirus expression system at 1 uM using FAM-labeled peptide as substrate after 10 mins by mobility shift assay relative to control. In short, it runs like this:
(§1)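 Caliper mobility-shift kinase assay. Kinase in kinase base buffer was preincubated with compound for 10 min at room temperature. FAM-labelled peptide and ATP at Km were then added, and the reaction ran at 28 °C until quenched with buffer. Screening concentration was 1 µM. Percent inhibition = (max − conversion)/(max − min) × 100, with DMSO as max and a low control as min.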

In experiment [2] the target is Fibroblast growth factor receptor 1 (Homo sapiens) (UniProt P11362). The experiment is described as follows: Inhibition of N-terminal GST-tagged human FGFR1 cytoplasmic domain (398 to 822 residues) expressed in baculovirus expression system at 1 uM using FAM-labeled peptide as substrate after 10 mins by mobility shift assay relative to control. The gist of the method:
as §1

For experiment [3], the target named is Proto-oncogene tyrosine-protein kinase receptor Ret (Homo sapiens) (UniProt P07949). The experiment is described as follows: Inhibition of N-terminal GST-tagged human RET cytoplasmic domain (658 to 1114 residues) expressed in baculovirus expression system at 1 uM using FAM-labeled peptide as substrate after 10 mins by mobility shift assay relative to control. In short, it runs like this:
as §1

For experiment [4], the target named is Proto-oncogene tyrosine-protein kinase Src (Homo sapiens) (UniProt P12931). The experiment can be described thus: Inhibition of N-terminal GST-tagged full length human SRC cytoplasmic domain (1 to 536 residues) expressed in baculovirus expression system at 1 uM using FAM-labeled peptide as substrate after 10 mins by mobility shift assay relative to control. The gist of the method:
as §1

Experiment [5] has as its target Tyrosine-protein kinase JAK2 (Homo sapiens) (UniProt O60674). The experiment can be described thus: Inhibition of human N-terminal His-tagged JAK2 catalytic domain (826 to 1132 residues) expressed in baculovirus expression system at 1 uM using FAM-labeled peptide as substrate after 10 mins by mobility shift assay relative to control. In short, it runs like this: as §1

Experiment [6] has as its target High affinity nerve growth factor receptor (Homo sapiens) (UniProt P04629). The experiment can be described thus: Inhibition of N-terminal GST-tagged human TRKA cytoplasmic domain (436 to 790 residues) expressed in baculovirus expression system at 1 uM using FAM-labeled peptide as substrate after 10 mins by mobility shift assay relative to control. The gist of the method:
as §1

For experiment [7], the target named is RAC-alpha serine/threonine-protein kinase (Homo sapiens) (UniProt P31749). The experiment can be described thus: Inhibition of recombinant human N-terminal His-tagged full length human AKT1 (1 to 480 residues) expressed in baculovirus infected Sf9 insect cells at 1 uM using FAM-labeled peptide as substrate after 10 mins by mobility shift assay relative to control. In short, it runs like this: as §1

Experiment [8] deals with Non-receptor tyrosine-protein kinase TYK2 (Homo sapiens) (UniProt P29597). The experiment is described as follows: Inhibition of human N-terminal GST-tagged TYK2 catalytic domain (871 to 1187 residues) expressed in baculovirus expression system at 1 uM using FAM-labeled peptide as substrate after 10 mins by mobility shift assay relative to control. In short, it runs like this: as §1

Experiment [9] concerns the target Mitogen-activated protein kinase kinase kinase kinase 4 (Homo sapiens) (UniProt O95819). The experiment is described as follows: Inhibition of human N-terminal GST-tagged full length MAP4K4 catalytic domain (1 to 328 residues) expressed in baculovirus expression system at 1 uM using FAM-labeled peptide as substrate after 10 mins by mobility shift assay relative to control. The gist of the method: as §1

Experiment [10] deals with T1, Inhibitor of nuclear factor kappa-B kinase subunit beta (Homo sapiens) (UniProt O14920).
T1 sequence (whole entry): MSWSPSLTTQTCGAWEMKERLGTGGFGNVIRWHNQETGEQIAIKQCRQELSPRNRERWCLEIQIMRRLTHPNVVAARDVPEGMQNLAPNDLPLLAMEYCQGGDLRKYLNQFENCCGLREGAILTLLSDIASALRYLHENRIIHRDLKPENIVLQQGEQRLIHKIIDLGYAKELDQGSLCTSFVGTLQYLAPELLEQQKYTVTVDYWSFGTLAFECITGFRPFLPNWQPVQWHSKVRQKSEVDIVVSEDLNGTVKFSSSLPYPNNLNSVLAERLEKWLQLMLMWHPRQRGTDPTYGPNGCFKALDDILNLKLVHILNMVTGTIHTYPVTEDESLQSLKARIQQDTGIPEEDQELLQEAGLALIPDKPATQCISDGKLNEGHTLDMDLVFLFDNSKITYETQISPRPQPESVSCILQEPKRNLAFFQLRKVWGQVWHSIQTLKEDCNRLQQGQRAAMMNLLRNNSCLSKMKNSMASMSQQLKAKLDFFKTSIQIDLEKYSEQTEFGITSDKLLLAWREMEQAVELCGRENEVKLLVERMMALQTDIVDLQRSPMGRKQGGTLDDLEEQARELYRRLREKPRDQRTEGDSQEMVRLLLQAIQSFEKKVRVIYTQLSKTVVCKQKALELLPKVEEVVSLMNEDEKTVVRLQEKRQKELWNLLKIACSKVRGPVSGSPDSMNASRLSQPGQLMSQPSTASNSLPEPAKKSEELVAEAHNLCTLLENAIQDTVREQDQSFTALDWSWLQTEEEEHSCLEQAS
The experiment is described as follows: Inhibition of human N-terminal His-tagged truncated IKKB (1 to 662 residues) expressed in baculovirus expression system at 1 uM using FAM-labeled peptide as substrate after 10 mins by mobility shift assay relative to control. The gist of the method: as §1

Experiment [11] addresses Serine/threonine-protein kinase PAK 2 (Homo sapiens) (UniProt Q13177). The experiment is described as follows: Inhibition of human N-terminal GST-tagged full length PAK2 (1 to 524 residues) expressed in baculovirus expression system at 1 uM using FAM-labeled peptide as substrate after 10 mins by mobility shift assay relative to control. In short, it runs like this: as §1

The target of experiment [12] is Vascular endothelial growth factor receptor 1 (Homo sapiens) (UniProt P17948). The experiment is described as follows: Inhibition of recombinant human GST-tagged FLT1 cytoplasmic domain (781 to 1338 residues) expressed in baculovirus expression system at 1 uM using FAM-labeled peptide as substrate after 10 mins by mobility shift assay relative to control. The gist of the method: as §1

The target of experiment [13] is Vascular endothelial growth factor receptor 3 (Homo sapiens) (UniProt P35916). The experiment can be described thus: Inhibition of recombinant human GST-tagged FLT4 cytoplasmic domain (800 to 1297 residues) expressed in baculovirus expression system at 1 uM using FAM-labeled peptide as substrate after 10 mins by mobility shift assay relative to control. The gist of the method: as §1

The target in experiment [14] is Vascular endothelial growth factor receptor 2 (Homo sapiens) (UniProt P35968). The experiment is described as follows: Inhibition of N-terminal GST-tagged human KDR cytoplasmic domain (790 to 1356 residues) expressed in baculovirus expression system at […] using FAM-labeled peptide as substrate after 10 mins by mobility shift assay relative to control. The gist of the method:
as §1

The subject of a further experiment is NCI-H3255. The experiment can be described thus: Antiproliferative activity against human H3255 cells after 72 hrs by MTT assay. In kind it is functional, cell-based. To be noted: NCI-H3255, 72 h. In short, it runs like this: (§2)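 Cells seeded at 3000/well in growth medium with 10% FBS and left overnight. Treated in triplicate for 72 h at nine concentrations (0.458 to 30,000 nM), with DMSO-only controls. MTT (5 mg/mL) added for the last 4 h, formazan dissolved in DMSO, absorbance read at 490 nm. IC50 from non-linear sigmoidal dose-response fit.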

A further experiment deals with HCC827. The experiment is described as follows: Antiproliferative activity against human HCC827 cells after 72 hrs by MTT assay. The class given is functional, cell-based. The following applies: HCC827, 72 h. The gist of the method: as §2
Background: Formazan colour is commonly taken as a measure of viable cells.

Another experiment has as its system BEAS-2B. The experiment can be described thus: Cytotoxicity against human BEAS2B cells after 72 hrs by MTT assay. The class given is cell-based. In short, it runs like this:
as §2

Non-receptor tyrosine-protein kinase TYK2 (Homo sapiens), sequence (P29597 whole entry, the tested form may be a part): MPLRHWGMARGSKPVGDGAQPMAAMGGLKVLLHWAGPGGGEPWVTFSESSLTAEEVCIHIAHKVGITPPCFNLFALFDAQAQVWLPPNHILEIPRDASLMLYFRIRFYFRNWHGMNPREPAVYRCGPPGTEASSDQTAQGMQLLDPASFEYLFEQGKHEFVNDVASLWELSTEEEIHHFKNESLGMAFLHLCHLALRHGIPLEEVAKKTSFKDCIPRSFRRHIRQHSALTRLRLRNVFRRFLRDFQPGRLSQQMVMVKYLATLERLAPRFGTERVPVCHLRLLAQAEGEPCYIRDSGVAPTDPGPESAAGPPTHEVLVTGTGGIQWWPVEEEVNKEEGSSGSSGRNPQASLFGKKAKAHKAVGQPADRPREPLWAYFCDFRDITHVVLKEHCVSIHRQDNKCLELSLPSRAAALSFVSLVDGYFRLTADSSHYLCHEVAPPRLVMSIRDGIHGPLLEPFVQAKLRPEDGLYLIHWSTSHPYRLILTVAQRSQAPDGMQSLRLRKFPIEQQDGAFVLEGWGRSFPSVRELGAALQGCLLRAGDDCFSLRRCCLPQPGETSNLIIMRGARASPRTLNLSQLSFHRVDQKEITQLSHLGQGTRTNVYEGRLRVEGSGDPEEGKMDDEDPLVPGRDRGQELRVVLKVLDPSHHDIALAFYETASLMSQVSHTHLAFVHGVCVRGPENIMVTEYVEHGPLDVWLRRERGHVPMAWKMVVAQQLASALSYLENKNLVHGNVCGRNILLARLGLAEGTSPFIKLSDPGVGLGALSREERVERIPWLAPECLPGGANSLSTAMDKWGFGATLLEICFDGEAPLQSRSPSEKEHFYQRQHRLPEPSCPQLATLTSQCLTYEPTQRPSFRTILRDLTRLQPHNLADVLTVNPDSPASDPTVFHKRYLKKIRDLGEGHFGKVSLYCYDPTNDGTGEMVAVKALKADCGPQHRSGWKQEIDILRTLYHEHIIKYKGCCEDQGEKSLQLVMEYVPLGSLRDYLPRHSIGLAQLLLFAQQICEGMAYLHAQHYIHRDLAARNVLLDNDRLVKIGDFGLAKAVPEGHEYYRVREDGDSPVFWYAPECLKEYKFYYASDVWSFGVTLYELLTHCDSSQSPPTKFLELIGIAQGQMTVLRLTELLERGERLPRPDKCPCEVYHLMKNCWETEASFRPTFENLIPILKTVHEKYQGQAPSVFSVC
Receptor tyrosine-protein kinase erbB-2 (Homo sapiens), sequence (P04626 whole entry, the tested form may be a part): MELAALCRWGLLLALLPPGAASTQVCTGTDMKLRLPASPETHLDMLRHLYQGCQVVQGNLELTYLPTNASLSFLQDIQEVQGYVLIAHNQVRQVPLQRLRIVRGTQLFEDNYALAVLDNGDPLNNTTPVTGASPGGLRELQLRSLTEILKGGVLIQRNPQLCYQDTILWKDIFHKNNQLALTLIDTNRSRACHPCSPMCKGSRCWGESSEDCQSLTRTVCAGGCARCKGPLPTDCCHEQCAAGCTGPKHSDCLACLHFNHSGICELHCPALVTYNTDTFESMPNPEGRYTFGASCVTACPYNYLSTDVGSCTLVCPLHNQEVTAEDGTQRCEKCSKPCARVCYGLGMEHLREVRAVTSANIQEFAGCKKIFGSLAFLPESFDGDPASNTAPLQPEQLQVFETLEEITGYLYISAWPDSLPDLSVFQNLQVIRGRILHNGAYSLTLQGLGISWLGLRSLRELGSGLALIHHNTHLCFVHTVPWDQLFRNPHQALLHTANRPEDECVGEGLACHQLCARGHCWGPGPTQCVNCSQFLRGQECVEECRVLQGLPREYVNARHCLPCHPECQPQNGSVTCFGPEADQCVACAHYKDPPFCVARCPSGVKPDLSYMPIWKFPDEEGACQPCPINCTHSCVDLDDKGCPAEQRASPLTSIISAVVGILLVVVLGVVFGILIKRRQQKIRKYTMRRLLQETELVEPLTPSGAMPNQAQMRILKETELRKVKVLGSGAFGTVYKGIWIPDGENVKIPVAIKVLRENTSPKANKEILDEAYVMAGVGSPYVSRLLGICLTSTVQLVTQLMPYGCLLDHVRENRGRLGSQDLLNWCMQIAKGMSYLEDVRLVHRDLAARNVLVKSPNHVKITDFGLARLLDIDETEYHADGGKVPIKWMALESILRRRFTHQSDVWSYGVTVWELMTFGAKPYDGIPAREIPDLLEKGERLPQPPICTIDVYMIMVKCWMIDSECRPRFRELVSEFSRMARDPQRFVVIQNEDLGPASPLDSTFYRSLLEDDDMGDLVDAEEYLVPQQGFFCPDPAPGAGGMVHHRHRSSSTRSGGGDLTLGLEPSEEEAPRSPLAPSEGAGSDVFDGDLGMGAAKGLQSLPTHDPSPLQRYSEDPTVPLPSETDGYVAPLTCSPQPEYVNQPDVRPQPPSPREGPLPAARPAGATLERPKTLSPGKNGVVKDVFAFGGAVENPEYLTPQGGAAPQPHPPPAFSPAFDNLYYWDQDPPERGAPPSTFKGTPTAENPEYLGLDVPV
Vascular endothelial growth factor receptor 2 (Homo sapiens), sequence (P35968 whole entry, the tested form may be a part): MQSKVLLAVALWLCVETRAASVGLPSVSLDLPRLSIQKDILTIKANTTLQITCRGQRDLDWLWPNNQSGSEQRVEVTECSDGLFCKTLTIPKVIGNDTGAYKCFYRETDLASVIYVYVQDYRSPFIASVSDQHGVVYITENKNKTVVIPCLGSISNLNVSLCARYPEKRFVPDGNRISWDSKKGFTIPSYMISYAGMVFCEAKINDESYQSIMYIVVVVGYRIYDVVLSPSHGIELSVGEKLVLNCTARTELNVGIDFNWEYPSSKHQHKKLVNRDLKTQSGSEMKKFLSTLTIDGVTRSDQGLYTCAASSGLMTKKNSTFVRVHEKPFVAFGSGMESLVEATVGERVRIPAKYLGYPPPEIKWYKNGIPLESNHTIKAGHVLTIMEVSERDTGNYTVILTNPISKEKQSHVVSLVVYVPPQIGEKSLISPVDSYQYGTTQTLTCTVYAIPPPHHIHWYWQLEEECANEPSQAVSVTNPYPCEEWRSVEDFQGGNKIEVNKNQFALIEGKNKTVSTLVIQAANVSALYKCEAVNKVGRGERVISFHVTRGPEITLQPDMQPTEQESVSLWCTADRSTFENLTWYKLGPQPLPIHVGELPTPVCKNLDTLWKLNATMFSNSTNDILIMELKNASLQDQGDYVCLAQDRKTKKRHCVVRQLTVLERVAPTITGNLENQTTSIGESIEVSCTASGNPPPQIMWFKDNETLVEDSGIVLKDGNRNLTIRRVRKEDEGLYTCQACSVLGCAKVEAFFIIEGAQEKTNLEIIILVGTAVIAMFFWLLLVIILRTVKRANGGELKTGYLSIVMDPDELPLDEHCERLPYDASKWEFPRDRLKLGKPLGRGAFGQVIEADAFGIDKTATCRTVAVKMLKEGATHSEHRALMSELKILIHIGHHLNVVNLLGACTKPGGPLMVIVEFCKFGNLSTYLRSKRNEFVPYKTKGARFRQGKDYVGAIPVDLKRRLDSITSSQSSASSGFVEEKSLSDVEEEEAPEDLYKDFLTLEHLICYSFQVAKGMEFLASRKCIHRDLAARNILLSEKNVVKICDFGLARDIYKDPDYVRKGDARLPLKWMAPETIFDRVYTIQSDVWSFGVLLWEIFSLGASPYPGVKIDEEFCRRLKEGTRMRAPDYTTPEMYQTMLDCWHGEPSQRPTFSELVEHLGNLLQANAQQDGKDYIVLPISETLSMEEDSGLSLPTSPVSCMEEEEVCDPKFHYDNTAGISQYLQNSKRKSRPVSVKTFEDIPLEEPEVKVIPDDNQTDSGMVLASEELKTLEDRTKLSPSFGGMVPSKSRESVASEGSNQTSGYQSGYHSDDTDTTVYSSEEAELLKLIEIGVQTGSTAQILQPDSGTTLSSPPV
Serine/threonine-protein kinase PAK 2 (Homo sapiens), sequence (Q13177 whole entry, the tested form may be a part): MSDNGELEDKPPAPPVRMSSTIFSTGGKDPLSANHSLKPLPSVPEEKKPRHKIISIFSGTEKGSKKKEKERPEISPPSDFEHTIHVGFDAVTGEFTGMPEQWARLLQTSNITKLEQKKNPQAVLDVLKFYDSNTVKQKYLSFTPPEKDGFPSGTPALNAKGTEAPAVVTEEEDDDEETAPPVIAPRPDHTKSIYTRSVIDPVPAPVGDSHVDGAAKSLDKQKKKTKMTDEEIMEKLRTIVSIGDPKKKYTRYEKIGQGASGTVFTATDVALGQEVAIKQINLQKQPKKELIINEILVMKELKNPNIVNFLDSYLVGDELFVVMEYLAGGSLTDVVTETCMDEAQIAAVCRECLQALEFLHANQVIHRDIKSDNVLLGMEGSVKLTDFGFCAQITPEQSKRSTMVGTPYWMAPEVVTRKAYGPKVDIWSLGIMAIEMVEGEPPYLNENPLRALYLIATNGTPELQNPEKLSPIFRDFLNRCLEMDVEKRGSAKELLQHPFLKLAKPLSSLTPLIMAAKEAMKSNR
Proto-oncogene tyrosine-protein kinase Src (Homo sapiens), sequence (P12931 2-536 limits assumed): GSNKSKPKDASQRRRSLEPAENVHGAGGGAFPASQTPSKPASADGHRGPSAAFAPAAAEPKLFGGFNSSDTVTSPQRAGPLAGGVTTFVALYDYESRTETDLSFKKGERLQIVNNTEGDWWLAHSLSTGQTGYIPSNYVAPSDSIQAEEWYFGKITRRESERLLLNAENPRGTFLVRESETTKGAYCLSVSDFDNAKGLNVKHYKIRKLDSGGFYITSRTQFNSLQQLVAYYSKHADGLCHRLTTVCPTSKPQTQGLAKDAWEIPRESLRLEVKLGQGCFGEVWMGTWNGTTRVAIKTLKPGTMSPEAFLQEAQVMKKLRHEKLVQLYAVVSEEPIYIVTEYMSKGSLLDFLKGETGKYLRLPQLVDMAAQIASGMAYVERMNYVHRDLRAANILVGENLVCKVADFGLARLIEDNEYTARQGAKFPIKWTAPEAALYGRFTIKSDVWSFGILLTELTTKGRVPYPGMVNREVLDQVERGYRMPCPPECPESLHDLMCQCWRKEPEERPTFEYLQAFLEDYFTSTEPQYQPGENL

With `CCOC(=O)c1ccc(Nc2cc(NC(=O)CCCC(=O)O)ncn2)cc1`, the inhibition in [1] worked out at 4.9%; in [2], 5.6%; in experiment [3] it was 10.4%; in experiment [4], 11.4%; in experiment [5] it was 4.2%; in experiment [6], 8.4%. Also, the inhibition in [7] is 4.7%; in experiment [8], -1.4%; in experiment [9], 56.3%; in [10], 1.2%; in [11], 15.7%; in [12] it was 2.9%. Also, the inhibition in [13] was 28.2%; in experiment [14] it was -1.4%.

Regarding `O=C(O)CCCC(=O)Nc1cc(N2CCOCC2)ncn1`, the inhibition in [1] is -1.5%; in [2] it was 5.6%; in experiment [3], 8.5%; in experiment [4], 11.7%; in experiment [5], 0.2%; in experiment [6], 6%. Also, the inhibition in [7] is -3%; in experiment [8], 2.5%; in experiment [9], 21.6%; in experiment [10] it was -3.2%; in experiment [11], 9.4%; in [12], -9.5%. Further, the inhibition stood at 9.5% in experiment [13] and 14.4% in experiment [14]. In addition, the results for the IC50 in the experiment with NCI-H3255, with HCC827 and in the experiment on BEAS-2B were 5.69 µM, 1.56 µM and 17.9 µM, respectively.

Take `COc1ccc(Nc2cc(NC(=O)c3ccccc3)ncn2)cc1`: the inhibition was 55.8% in [1]; -1.6% in experiment [2]; 2.9% in experiment [3]; 27.7% in experiment [4]; -4.2% in experiment [5]; 5.6% in experiment [6]. The inhibition in [7] is -3.4%; in experiment [8] it was -7.9%; in experiment [9], 44.8%; in experiment [10], 3.5%; in experiment [11] it was 13.4%; in experiment [12], 2.3%. In addition, the inhibition was determined as 21.6% in experiment [13] and 12.4% in experiment [14]. In addition, the results for the IC50 with NCI-H3255, with HCC827 and in the experiment with BEAS-2B were 8.88 µM, 5.35 µM and 18.5 µM, respectively.

`COc1cccc(Nc2cc(NC(=O)CCCC(=O)O)ncn2)c1`: the inhibition is -1.9% in experiment [1]; 24% in experiment [2]; 7.7% in experiment [3]; 16.6% in experiment [4]; 17.7% in experiment [5]; 18.8% in [6]. Further, the inhibition in experiment [7] was 6.8%; in [8] it was -4.4%; in experiment [9], 13.5%; in experiment [10], 13.3%; in experiment [11], 18.9%; in experiment [12], 11.8%. The inhibition was found to be 29.4% in [13] and 10.5% in experiment [14].

Consider `O=C(O)CCCC(=O)Nc1cc(Nc2cccc(Cl)c2)ncn1`, for which the inhibition came out at 57.3% in experiment [1]; 13.5% in experiment [2]; 16.8% in experiment [3]; 83.7% in experiment [4]; 12.7% in experiment [5]; 9.6% in experiment [6]. Moreover, the inhibition is 0% in [7]; -0.6% in [8]; 78.2% in experiment [9]; 1.1% in experiment [10]; 16.9% in experiment [11]; 12.3% in [12]. Further, the inhibition in experiment [13] came out at 29.4%; in experiment [14] it was 8.5%. Moreover, the IC50 was > 30 µM with NCI-H3255, 4.02 µM in the experiment on HCC827 and 18 µM with BEAS-2B.

Regarding `COc1cccc(Nc2cc(Nc3cc(OC)ccc3OC)ncn2)c1`, the inhibition in experiment [1] is -4.2%; in experiment [2], 4.8%; in experiment [3], 16.3%; in experiment [4], 33.2%; in experiment [5], 0.7%; in experiment [6], 6.8%. Also, the inhibition is -2.1% in [7]; 0% in experiment [8]; 53.5% in [9]; -2.1% in experiment [10]; 4.7% in [11]; 18.1% in experiment [12]. In addition, the inhibition in experiment [13] was determined as 47.3%; in [14], 7.3%. Besides, the IC50 came to 0.86 µM with NCI-H3255, 1.14 µM with HCC827 and 21.4 µM with BEAS-2B.

Values taken from ChEMBL document CHEMBL4265907, “Design, synthesis and pharmacological evaluation of N4,N6-disubstituted pyrimidine-4,6-diamine derivatives as potent EGFR inhibitors in non-small cell lung cancer” (Eur J Med Chem, 2018).
